These results are taken from the array DNA melting data of Ke et al. (doi:10.1101/2024.01.08.574731).

Series [1] can be described thus: melting temperature; fluorescence melt of hairpins on a sequencing array, two-state fit, raised by 9.35 °C to match UV melts. Conditions: sodium 0.088 M. An outline of the steps: (§1)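 Melting temperature and folding enthalpy were obtained by bootstrapped two-state fitting. Fits used Cy3 fluorescence of library hairpins with annealed Cy3 and quencher oligos on a sequenced MiSeq flow cell, imaged in 50 mM Na-HEPES pH 8.0, 25 mM NaCl in 2.5 °C steps up to 60 °C and normalised to pre-quench Cy3 and control constructs. Four replicates were combined by inverse-variance weighting, and fitted temperatures were raised by 9.35 °C to match UV melts.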

The nature of series [2]: folding enthalpy; higher = less favourable; fluorescence melt of hairpins on a sequencing array, two-state fit. Particulars: sodium 0.088 M. The method in brief: as §1

Take GTGGTTGGAAACGATCAC (((.(.(....).).))): the Tm in series [1] is 34.1 °C. Further, the folding enthalpy in series [2] is -75.1 kJ/mol.

In the case of GATCCAAGTATGGATC ((((((....)))))), in series [1], the Tm came out at 50.3 °C. Also, the folding enthalpy in series [2] is -153 kJ/mol.

As for GCCCTCGAAAGAGTTGGC ((((((....)))..))), in series [1], the Tm was 44 °C. The folding enthalpy in series [2] was -97 kJ/mol.

As to GACGGCGAAAGCCGAGTC ((((((....)))..))), in series [1], the Tm amounted to 45.8 °C. Besides, in series [2], the folding enthalpy is -33.8 kJ/mol.

Take GTGCAGGGAAACCTACAC (((.(((....))).))): the Tm in series [1] was 41.5 °C. In series [2], the folding enthalpy was -133 kJ/mol.

Turning to GCATTGCGAAAGCCCTGC (((..((....))..))), the Tm in series [1] came to 34.5 °C. For the same sequence, in series [2], the folding enthalpy is -61.1 kJ/mol.

As for TGGAAGAAATTCCA (((((....))))), in series [1], the Tm was determined as 30.7 °C. Also, the folding enthalpy in series [2] was -51.8 kJ/mol.

GGAGCACGAAAGTGATCC (((.(((....))).))): the Tm in series [1] stood at 66.2 °C. Moreover, the folding enthalpy in series [2] was -160 kJ/mol.

Turning to GGAGCCGAAAGGCAGTCC ((((((....)))..))), the Tm in series [1] was 36.1 °C. In addition, in series [2], the folding enthalpy is -55.4 kJ/mol.

For GCGTCGGGACGC ((((....)))), the Tm in series [1] came to 66 °C. Further, the folding enthalpy in series [2] is -84.6 kJ/mol.

As for GCCAACGAAAGTTTGGGC ((((((....)))..))), in series [1], the Tm was 46 °C. The folding enthalpy in series [2] is -112 kJ/mol.

As for GGCAGCGGAAACGCTGTC (.(((((....))))).), in series [1], the Tm was 67.2 °C. The folding enthalpy in series [2] was -73.6 kJ/mol.

In the case of GCACAGCGAAAGCTCGGC ((..(((....)))..)), the Tm in series [1] amounted to 38.4 °C. For the same sequence, the folding enthalpy in series [2] is -63.4 kJ/mol.

For GAACAGGGAAACCCGTTC ((((.((....)).)))), in series [1], the Tm came out at 41.8 °C. Besides, the folding enthalpy in series [2] is -102 kJ/mol.

On to GCGGACGAAAGTCGCCGC ((((((....)))..))), for which the Tm in series [1] stood at 52.4 °C. Further, the folding enthalpy in series [2] was -75.9 kJ/mol.

As for GTGAGAGGAAACTCTTAC ((.((((....)))).)), the Tm in series [1] turned out to be 38.2 °C. Further, the folding enthalpy in series [2] was -129 kJ/mol.

Take GATCAAGATTTTGATC ((((((....)))))): the Tm in series [1] was 44.5 °C. The folding enthalpy in series [2] was -119 kJ/mol.

GAATCGCGAAAGCGGTTC (((.(((....))).))): the Tm in series [1] turned out to be 61.7 °C. The folding enthalpy in series [2] was -127 kJ/mol.

Turning to GGAGTTCGAAAGAAATCC (((.(((....))).))), the Tm in series [1] came out at 49.2 °C. In addition, in series [2], the folding enthalpy was -142 kJ/mol.

Regarding GACGGGGGAAACCTCGTC ((((.((....)).)))), the Tm in series [1] was 55.1 °C. Also, the folding enthalpy in series [2] was -133 kJ/mol.

Consider GACGACGAAAGTCGTGTC ((((((....)))..))), for which the Tm in series [1] came to 59.9 °C. Moreover, the folding enthalpy in series [2] was -43.8 kJ/mol.

For the sequence GGTTCCGAAAGGATAACC ((((((....)))..))), the Tm in series [1] worked out at 43.5 °C. Further, the folding enthalpy in series [2] is -85.9 kJ/mol.

Take GGAATAGGAAACTATCCC ((.((((....)))).)): in series [1], the Tm was found to be 28 °C. Further, the folding enthalpy in series [2] is -45.5 kJ/mol.

On to GGAATCGGAAACGATCCC ((.((((....)))).)), for which the Tm in series [1] was 45.5 °C. Moreover, the folding enthalpy in series [2] is -108 kJ/mol.

Turning to GCTATGCGAAAGCAACGC ((..(((....)))..)), the Tm in series [1] was 39.1 °C. In series [2], the folding enthalpy was -43.8 kJ/mol.

Regarding GGCTCCGGAAACGGAACC ((.((((....)))).)), the Tm in series [1] came out at 51.1 °C. Besides, the folding enthalpy in series [2] was -121 kJ/mol.

As to GTTGACGAAAGTCAGAAC ((((((....)))..))), in series [1], the Tm was 36.5 °C. The folding enthalpy in series [2] is -43.7 kJ/mol.

For the sequence CAACAGAAATGTTG (((((....))))), the Tm in series [1] was determined as 40.8 °C. Moreover, the folding enthalpy in series [2] was -92.3 kJ/mol.

Take GCAATAGGAAACTGTTGC ((((.((....)).)))): the Tm in series [1] is 47.4 °C. In series [2], the folding enthalpy is -138 kJ/mol.

In the case of GATCAATGCTTGATC ((((((...)))))), the Tm in series [1] was determined as 43.2 °C. Further, the folding enthalpy in series [2] is -119 kJ/mol.
